Source: article PMC9301951 (ACS Omega, 2022)

Assays:
[1] = molecular target: equine serum-derived BuChE (eqBuChE) (Equus caballus, UniProt P81908); experiment: Cholinesterase inhibition assay, BuChE; assay type: biochemical, horse; details: read-out: BuChE inhibitory activity inhibition (%)
[2] = molecular target: electric eel-derived AChE (eeAChE) (Electrophorus electricus, UniProt O42275); experiment: Cholinesterase inhibition assay, AChE; assay type: biochemical; details: read-out: AChE inhibitory activity inhibition (%)
Sequence of electric eel-derived AChE (eeAChE) (O42275 24-633): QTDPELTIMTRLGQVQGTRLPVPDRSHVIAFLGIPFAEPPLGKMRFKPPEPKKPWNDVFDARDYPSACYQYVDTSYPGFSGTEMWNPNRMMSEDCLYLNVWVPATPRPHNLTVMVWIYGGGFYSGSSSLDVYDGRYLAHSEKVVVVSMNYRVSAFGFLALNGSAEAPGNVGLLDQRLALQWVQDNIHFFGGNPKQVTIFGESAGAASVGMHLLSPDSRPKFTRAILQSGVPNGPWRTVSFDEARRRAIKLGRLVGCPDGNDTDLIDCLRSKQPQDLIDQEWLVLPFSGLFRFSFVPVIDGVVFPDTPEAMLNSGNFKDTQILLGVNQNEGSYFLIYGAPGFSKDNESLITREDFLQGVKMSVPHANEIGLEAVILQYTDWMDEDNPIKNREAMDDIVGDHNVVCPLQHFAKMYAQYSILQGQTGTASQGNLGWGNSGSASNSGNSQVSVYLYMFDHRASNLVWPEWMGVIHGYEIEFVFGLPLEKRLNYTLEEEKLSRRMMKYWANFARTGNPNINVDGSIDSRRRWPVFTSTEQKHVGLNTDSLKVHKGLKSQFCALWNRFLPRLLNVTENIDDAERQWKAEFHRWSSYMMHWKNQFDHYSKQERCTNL

SK-N-SH cells = experiment: Neuroprotective effect on H2O2-induced decrease in cell viability; assay type: cell-based; details: Figure 5; H2O2-treated neurons, concentrations of 0.075–0.6 μM
Method in brief: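 Cells challenged with H2O2 and treated with test compound at 0.15 μM. Viability given as % of control, with control set at 100%. Recovery (%) is viability of compound-treated cells minus viability of H2O2-only cells. Data are mean ± SD, n = 3.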

Sequence of equine serum-derived BuChE (eqBuChE) (P81908 whole entry): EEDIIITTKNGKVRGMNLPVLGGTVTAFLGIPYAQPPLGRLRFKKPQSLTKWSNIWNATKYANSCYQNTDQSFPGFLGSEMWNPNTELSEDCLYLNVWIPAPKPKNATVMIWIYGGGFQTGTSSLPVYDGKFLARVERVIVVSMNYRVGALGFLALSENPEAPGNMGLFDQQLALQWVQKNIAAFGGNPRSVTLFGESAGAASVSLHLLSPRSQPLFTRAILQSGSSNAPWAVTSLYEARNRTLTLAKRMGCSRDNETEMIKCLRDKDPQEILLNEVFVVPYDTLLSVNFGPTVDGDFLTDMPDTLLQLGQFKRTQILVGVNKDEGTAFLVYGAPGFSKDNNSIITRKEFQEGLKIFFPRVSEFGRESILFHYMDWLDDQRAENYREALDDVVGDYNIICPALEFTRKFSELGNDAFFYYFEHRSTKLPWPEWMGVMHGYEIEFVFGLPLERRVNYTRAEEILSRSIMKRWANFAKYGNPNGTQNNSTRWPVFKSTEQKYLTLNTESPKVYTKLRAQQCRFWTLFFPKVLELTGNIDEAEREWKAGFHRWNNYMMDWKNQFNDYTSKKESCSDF

`COc1ccc2c3c1O[C@H]1C[C@@H](O)C=C[C@@]31CCN(C)C2` [galantamine] was tested, and the inhibition at 10000 µM [1] was 96.21 ± 0.18%.
Compound `COC(=O)C1=CO[C@@H](O[C@@H]2O[C@H](CO)[C@@H](O)[C@H](O)[C@H]2O)[C@@H]2C(CO)=CC[C@H]12` [geniposide] has an inhibition at 10000 µM [2] of 0.73 ± 0.11% and an inhibition at 10000 µM [1] of 2.09 ± 0.18%.
In the case of `COC(=O)C1=CO[C@@H](O)[C@@H]2C(CO)=CC[C@H]12` [genipin 1, genipin], the inhibition at 10000 µM [2] is reported as 4.94 ± 0.05%, the inhibition at 10000 µM [1] is reported as 2.42 ± 0.18% and the cell viability (SK-N-SH cells) is reported as > 78%.
